Data from ChEMBL document CHEMBL4808254, “Further SAR studies on natural template based neuroprotective molecules for the treatment of Alzheimer's disease” (Bioorg Med Chem, 2021).
Calls of active or inactive are those of the source. The rule behind the calls is not given here.

Columns and labels:
Acetylcholinesterase [1] = molecular target: T1, Acetylcholinesterase (Homo sapiens, UniProt P22303); assay: Inhibition of AChE in human erythrocytes using acetylthiocholine iodide as substrate at 20 uM preincubated with enzyme for 30 mins followed by substrate addition and measured after 30 mins by Ellman's method relative to control; assay type: cell-based; conditions: Erythrocyte, time 60.0 min
Summary of the method: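 hAChE (0.022 U/mL) preincubated with inhibitor at 20 µM, 37 °C, 30 min. ATCI (1.5 mM) then added and incubated a further 30 min, followed by DTNB (0.15 mM). Absorbance read at 415 nm. % inhibition = [(Ac − Ai)/Ac] × 100 against an uninhibited enzyme. Mean ± SD of two or three experiments run in triplicate.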

Cholinesterase = Cholinesterase (Equus caballus, UniProt P81908); assay: Inhibition of equine serum BChE using butyrylthiocholine iodide as substrate preincubated with enzyme for 30 mins followed by substrate addition and measured after 30 mins by Ellman's method; assay type: cell-free
Summary of the method: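 Equine BChE (0.06 U/mL) preincubated with a range of inhibitor concentrations, 37 °C, 30 min. BTCI (15 mM) then added for 30 min, followed by DTNB (1.5 mM). A415 recorded. Mean ± SD of two or three independent experiments, each in triplicate.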

Acetylcholinesterase [2] = molecular target: T1, Acetylcholinesterase; assay: Inhibition of AChE in human erythrocytes using acetylthiocholine iodide as substrate preincubated with enzyme for 30 mins followed by substrate addition and measured after 30 mins by Ellman's method; assay type: cell-based, Erythrocyte
[3] = molecular target: Cholinesterase (Equus caballus) (UniProt P81908); assay: Inhibition of equine serum BChE using butyrylthiocholine iodide as substrate at 20 uM preincubated with enzyme for 30 mins followed by substrate addition and measured after 30 mins by Ellman's method relative to control; assay type: cell-free; conditions: time 60.0 min
Summary of the method: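 Equine BChE (0.06 U/mL) preincubated with inhibitor at 20 µM, 37 °C, 30 min. BTCI (15 mM) then added and incubated a further 30 min, followed by DTNB (1.5 mM). Absorbance read at 415 nm. % inhibition taken relative to an enzyme-only control. Mean ± SD of two or three experiments run in triplicate.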

[4] = Antioxidant activity assessed as DPPH radical scavenging activity at 20 uM measured after 25 mins by microplate reader based assay relative to control; assay type: functional
Summary of the method: (§1)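 Test compound at serial concentrations (single 20 µM for percent values) mixed 1:1 with 200 µM DPPH in methanol; 25 min at 37 °C with shaking at 300 rpm; absorbance read at 517 nm. Percent scavenging taken against DPPH control; IC50 is the concentration that removes 50% of radical. Mean ± SD of three independent experiments.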

[5] = Antioxidant activity assessed as DPPH radical scavenging activity measured after 25 mins by microplate reader based assay; assay type: functional; summary of the method: as §1
Acetylcholinesterase [6] = molecular target: T1, Acetylcholinesterase; assay: Mixed inhibition of human erythrocyte AChE using different concentration of acetylthiocholine iodide as substrate preincubated with enzyme for 30 mins by Lineweaver-Burk plot analysis; assay type: tissue-based
Summary of the method: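 hAChE preincubated with inhibitor at three concentrations, 37 °C, 30 min. ATCI added at 0.5, 1.0, 1.5, 2.0 and 2.5 mM, then DTNB (0.15 mM). A415 recorded. Lineweaver-Burk double-reciprocal analysis used to assign the mechanism. Duplicate runs; mean ± SD of two independent experiments.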

[7] = molecular target: Cholinesterase (Equus caballus) (UniProt P81908); assay: Mixed inhibition of equine serum BChE using different concentration of butyrylthiocholine iodide as substrate preincubated with enzyme for 30 mins by Lineweaver-Burk plot analysis; assay type: cell-free
Summary of the method: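 eqBChE preincubated with inhibitor at three concentrations, 37 °C, 30 min. BTCI added at 5, 10, 15, 20 and 25 mM, then DTNB (1.5 mM). Absorbance read at 415 nm. Double-reciprocal 1/[S] vs 1/V plots used to assign inhibition type. Duplicate runs; mean ± SD of two independent experiments.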

[8] = Metal chelating activity assessed as mole fraction required to show 1:1 stoichiometry for compound-Fe3+ complex formation measured after 24 hrs in presence Fecl3.6H2O by Job's plot analysis
Summary of the method: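 Stoichiometry by molar-ratio titration of compound against FeCl3 in methanol (0–10 ratio) at room temperature with UV spectra recorded. Job's plot built from Fe(III) mole fraction against absorbance. Means of duplicate runs.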

N2a [9] = assay: Cytotoxicity against mouse N2a cells assessed as effect on cell viability at 0.01 to 20 uM measured after 24 hrs by MTT assay; assay type: cell-based; conditions: dose 0.01-20 µM
Summary of the method: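 Neuro2a cells seeded at 1 × 10^4/well and left overnight to adhere. Exposed to 0.01, 0.1, 1, 2.5, 5, 10 or 20 µM in triplicate for 24 h at 37 °C in 5% CO2. Viability then read by MTT and expressed as percent of untreated cells. Mean ± SE of three independent experiments.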

N2a [10] = assay: Neuroprotective activity against H2O2-induced neurotoxicity in mouse N2a cells assessed as increase in cell viability at 1 to 20 uM preincubated for 24 hrs followed by co-incubation with H2O2 and measured after 24 hrs by MTT assay; assay type: functional, cell-based; conditions: dose 1-20 µM, time 48.0 hrs
Summary of the method: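 N2a cells seeded at 1 × 10^4/well and left overnight. Pre-incubated 24 h with 1, 2.5, 5, 10 or 20 µM, then co-incubated with 600 µM H2O2 for a further 24 h. MTT added for 4 h at 37 °C and formazan extracted in 0.04 N HCl/isopropanol for 1 h. OD read at 570 nm; viability as percent of untreated control. Three independent experiments, mean ± SEM.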

[11] = Permeability of the compound in PBS buffer at pH 7.4 at 500 uM incubated for 18 hrs by PAMPA-BBB assay
Mus musculus = assay: Reversal of scopolamine induced cognitive memory impairment in C57BL/6 mouse assessed as escape latency time at 10 mg/kg, po administered 30 mins prior to scopolamine injection daily for 14 days by Morris water maze test (reference value: 50.11 +/-5.91 secs); assay type: functional; conditions: time 14 day
[12] = Metal chelating activity assessed as compound-Fe3+ complex formation at 600 uM measured after 24 hrs at pH 7.4 in presence Fecl3.6H2O by UV-Vis spectroscopic analysis
Summary of the method: (§2)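 600 µM compound and 600 µM FeCl3·6H2O, both in methanol, mixed in equal volume and shaken at 1000 rpm for 24 h at 25 °C, then UV-scanned. For pH 7.4, diluted DIPEA added before rescanning. Spectra recorded from 300 to 700 nm, with the d–d region at 400–700 nm. Run in duplicate.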

[13] = Metal chelating activity assessed as compound-Fe3+ complex formation at 600 uM measured after 24 hrs at pH 4.2 in presence Fecl3.6H2O by UV-Vis spectroscopic analysis; summary of the method: as §2

Cholinesterase, sequence (P81908 whole entry): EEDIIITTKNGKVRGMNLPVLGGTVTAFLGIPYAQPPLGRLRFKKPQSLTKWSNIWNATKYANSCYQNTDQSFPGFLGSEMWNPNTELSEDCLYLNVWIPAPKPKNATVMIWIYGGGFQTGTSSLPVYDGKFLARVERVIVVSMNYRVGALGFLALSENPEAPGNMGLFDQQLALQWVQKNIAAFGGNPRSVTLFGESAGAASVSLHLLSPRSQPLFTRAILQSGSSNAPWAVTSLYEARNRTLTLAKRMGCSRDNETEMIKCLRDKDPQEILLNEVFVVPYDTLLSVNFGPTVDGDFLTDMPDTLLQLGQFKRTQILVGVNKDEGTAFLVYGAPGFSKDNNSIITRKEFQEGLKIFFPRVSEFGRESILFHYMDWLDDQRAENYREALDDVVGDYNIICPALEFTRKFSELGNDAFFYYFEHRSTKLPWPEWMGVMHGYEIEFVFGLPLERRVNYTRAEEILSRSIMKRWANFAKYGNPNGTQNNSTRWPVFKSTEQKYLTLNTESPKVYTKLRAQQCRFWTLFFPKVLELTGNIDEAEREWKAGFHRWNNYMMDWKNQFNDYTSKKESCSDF
Cholinesterase (Equus caballus), sequence (P81908 whole entry): as above
T1 sequence (P22303 whole entry): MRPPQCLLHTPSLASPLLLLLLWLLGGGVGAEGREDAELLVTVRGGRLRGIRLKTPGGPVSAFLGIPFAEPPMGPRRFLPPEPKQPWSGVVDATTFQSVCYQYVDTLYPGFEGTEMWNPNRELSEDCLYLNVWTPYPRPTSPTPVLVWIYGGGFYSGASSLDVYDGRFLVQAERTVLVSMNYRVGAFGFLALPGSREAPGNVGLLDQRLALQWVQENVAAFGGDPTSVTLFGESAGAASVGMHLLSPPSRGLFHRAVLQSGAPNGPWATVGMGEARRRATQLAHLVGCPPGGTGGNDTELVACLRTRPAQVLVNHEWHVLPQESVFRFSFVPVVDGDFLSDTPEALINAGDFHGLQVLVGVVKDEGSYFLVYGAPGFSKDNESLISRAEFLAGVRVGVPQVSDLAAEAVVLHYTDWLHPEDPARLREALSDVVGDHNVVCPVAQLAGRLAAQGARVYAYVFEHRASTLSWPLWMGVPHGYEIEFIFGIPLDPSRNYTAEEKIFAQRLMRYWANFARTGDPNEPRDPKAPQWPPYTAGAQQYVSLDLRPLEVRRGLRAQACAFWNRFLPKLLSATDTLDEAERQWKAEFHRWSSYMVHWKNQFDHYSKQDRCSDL

Row | SMILES | inhibition (Acetylcholinesterase [1]) [%] | IC50 (Cholinesterase) [µM] | IC50 (Acetylcholinesterase [2]) [µM] | Activity [4] [%] | IC50 [5] [µM] | further results
1 | COc1cc(/C=C/C(=O)N2CCN(Cc3ccccc3C#N)CC2)ccc1O | 45.4 | 14.9 | – | – | – | –
2 | COc1cc(/C=C/C(=O)N2CCN(Cc3ccc(C)cc3)CC2)ccc1O | 43.2 | 14.8 | – | – | – | –
3 | COc1ccc(CN2CCN(C(=O)/C=C/c3ccc(O)c(OC)c3)CC2)cc1 | – | – | 16.4 | 30.5 | 46.4 | inhibition [3]: 45.1%
4 | COc1cccc(CN2CCN(C(=O)/C=C/c3ccc(O)c(OC)c3)CC2)c1 | – | – | 15.2 | – | – | inhibition [3]: 49.1%
5 | COc1cc(/C=C/C(=O)O)ccc1O [FERULATE] | 15.1 | – | – | 33.1 | 58.3 | inhibition [3]: 17.1%
6 | COc1cc(/C=C/C(=O)NCC(=O)Nc2ccc3[nH]ccc3c2)ccc1O | – | – | – | – | 57.4 | –
7 | COc1cccc(NC(=O)CCNC(=O)/C=C/c2ccc(O)c(OC)c2)c1 | – | 11.3 | 2.41 | 21.3 | – | –
8 | COc1cc(/C=C/C(=O)N2CCN(Cc3cccc(Cl)c3)CC2)ccc1O | – | 14.8 | 15.4 | 23.1 | 61.5 | –
9 | COc1cc(/C=C/C(=O)N2CCN(Cc3ccc(Cl)cc3)CC2)ccc1O | 37.3 | 15.9 | – | 32.4 | 62.4 | –
10 | COc1cc(/C=C/C(=O)N2CCN(Cc3cccc([N+](=O)[O-])c3)CC2)ccc1O | 38.8 | 14.6 | – | – | – | –
11 | COc1cc(/C=C/C(=O)N2CCN(Cc3ccccc3Cl)CC2)ccc1O | 47 | 15.2 | – | – | – | –
12 | COc1cc(/C=C/C(=O)N2CCN(Cc3cccc(C)c3)CC2)ccc1O | 45.5 | 14.7 | – | 26.3 | 66 | –
13 | COc1cc(/C=C/C(=O)N2CCN(Cc3ccccc3C)CC2)ccc1O | 43.1 | 15.1 | – | – | – | –
14 | COc1cc(/C=C/C(=O)N2CCN(Cc3ccc(F)cc3)CC2)ccc1O | – | 14.8 | 14.5 | 23.1 | 51.9 | –
15 | COc1cc(/C=C/C(=O)NCC(=O)NCCc2c[nH]c3ccccc23)ccc1O | – | 3.14 | 1.42 | 38.5 | 29.1 | –
16 | COc1cc(/C=C/C(=O)NCC(=O)NCCc2c[nH]c3ccc(Cl)cc23)ccc1O | – | 1.29 | 0.84 | 47.3 | 23.6 | –
17 | COc1cccc(N2CCN(C(=O)/C=C/c3ccc(O)c(OC)c3)CC2)c1 | – | – | – | – | 62 | –
18 | COc1cc(/C=C/C(=O)NCCC(=O)Nc2ccccc2)ccc1O | – | 16.4 | 14.8 | 10.6 | 95.6 | –
19 | COc1cc(/C=C/C(=O)N2CCN(Cc3ccccc3F)CC2)ccc1O | 34.2 | 15.9 | – | – | – | –
20 | COc1ccc2[nH]cc(CCNC(=O)CNC(=O)/C=C/c3ccc(O)c(OC)c3)c2c1 | – | 1.23 | 0.96 | 51.9 | 20.2 | inhibition (Acetylcholinesterase [6]): Active; inhibition [7]: Active; Activity [8]: 50%; Activity (N2a [9]): Non-Toxic; Activity (N2a [10]): Active; Papp at 18 h, 500 µM [11]: 8.51 ×10⁻⁶ cm/s; Time (Mus musculus): 32.28 s; Activity [12]: Active; Activity [13]: Active
21 | COc1cc(/C=C/C(=O)N2CCN(Cc3cccc(F)c3)CC2)ccc1O | – | 14 | 13.1 | 40.2 | 26.6 | inhibition (Acetylcholinesterase [6]): Active; inhibition [7]: Active; Papp at 18 h, 500 µM [11]: 9.57 ×10⁻⁶ cm/s
22 | COc1cc(/C=C/C(=O)N2CCN(Cc3ccccc3)CC2)ccc1O | – | – | 13.3 | 38.4 | 31.3 | inhibition [3]: 45.1%
23 | COc1cc(/C=C/C(=O)NCCC(=O)Nc2ccc(Cl)cc2)ccc1O | – | 7.13 | 5.32 | 18.7 | 84.2 | –
24 | COc1cc(/C=C/C(=O)N2CCN(Cc3ccc(C#N)cc3)CC2)ccc1O | 39.4 | 15.6 | – | – | – | –
25 | COc1cc(/C=C/C(=O)N2CCN(Cc3cccc(C#N)c3)CC2)ccc1O | 42.4 | 14.7 | – | – | – | –
